Source: PubChem BioAssay
DENV2 CPE: inhibitors of DENV2 cytopathic effect, primary screen, cell-based, plate reader, single concentration | 1.7% of 350,000 active | CPE inhibition, % at 9.99 µM | DENV2-infected cells, cytopathic effect rescue; in the data active means CPE inhibition above about 20%, passing the limit was not always enough; inconclusive means no clear call, values can overlap the other calls; tested in BHK-21 cells
SIRT5 inh: SIRT5 desuccinylase inhibitors, primary screen, biochemical, fluorescence imaging, single point, set 5; NAD-dependent protein deacylase sirtuin-5, mitochondrial (Homo sapiens), Q9NXA8; Purified SirT5, succinyl-peptide AMC, trypsin-coupled fluorescence; inhibition, % at 15 µM; 1.1% of 330,000 active; in the data active means inhibition above about 15%; inconclusive means no clear call, values can overlap the other calls
Target sequence (Q9NXA8 whole entry, looked up): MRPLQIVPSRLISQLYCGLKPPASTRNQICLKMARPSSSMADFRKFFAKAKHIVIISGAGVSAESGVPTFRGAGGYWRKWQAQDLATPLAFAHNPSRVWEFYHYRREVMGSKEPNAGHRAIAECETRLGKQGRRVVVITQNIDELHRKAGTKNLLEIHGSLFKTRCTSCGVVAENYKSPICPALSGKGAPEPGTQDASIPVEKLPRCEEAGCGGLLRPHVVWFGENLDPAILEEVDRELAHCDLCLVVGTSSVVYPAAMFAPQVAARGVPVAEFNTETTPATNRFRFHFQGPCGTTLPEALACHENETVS
E-sel inducer: E-selectin induction in HUVECs, primary screen, imaging, HUVEC, immunofluorescence imaging, single point; P16581; normalized: neutral wells 0, TNF-alpha wells 100; activation, % at 7.58 µM; 0.37% of 260,000 active; AID 686992, 2013;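 active means mean E-selectin-positive cell signal at least 10% of the positive control, reached in at least 60% of replicates, without over 20% cell loss; inconclusive means no rule given, readout overlaps actives, possibly toxicity-flagged; inactive means the rest, including those meeting only one limit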
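Test system: HUVEC; input: 3,000 HUVEC/well; measured by: immunofluorescence imaging; read-out: % PE-positive cells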
Hits are given with their value; . = inactive; ? = inconclusive; / = no result shown; ! = not active in a repeat. A selection: hits, their analogues and other compounds. The true share with any hit is near 2.8%.

SMILES | DENV2 CPE | SIRT5 inh | E-sel inducer
CCCC#Cc1ccc2c(c1)[C@H]1[C@H](CCN1C(=O)C1CC1)[C@H](CO)N2 | . | / | .
CN(C)C(=O)c1cccc(-c2ccc3c(c2)[C@@H]2[C@@H](CCN2C(=O)c2ccccc2F)[C@@H](CO)N3)c1 | / | / | .
CCc1ccc(OCC(=O)NNC(=O)c2cc3ccccc3o2)cc1 | . | . | .
C[C@@H]1CN([C@@H](C)CO)S(=O)(=O)c2ccc(-c3ccccc3)cc2O[C@@H]1CN(C)C(=O)c1ccc2c(c1)OCO2 | . | 15.9 | .
O=C(c1cnccn1)N1CC(=O)N2[C@@H](CO)[C@H](c3ccc(C4=CCCCC4)cc3)[C@@H]2C1 | . | . | .
Cc1cc(C(=O)Nc2cccc3c2O[C@H](CN(C)C(=O)Nc2ccc(C(F)(F)F)cc2)[C@@H](C)CN([C@H](C)CO)C3=O)n(C)n1 | 38.3 | . | .
Fc1ccccc1-c1nc(-c2ccc(-c3nn[nH]n3)cc2)no1 | 20 | . | .
Cc1ccc(NC(=S)N2CCN(S(=O)(=O)c3ccc(C)cc3)CC2)cc1 | 27 | . | .
C[C@H]1CCCCO[C@@H](CN(C)S(=O)(=O)c2cn(C)cn2)[C@@H](C)CN([C@@H](C)CO)C(=O)c2cc(NC(=O)Nc3ccccc3)ccc2O1 | . | . | .
CCN(C[C@H]1N[C@@](CC)(C(=O)OC)[C@H]2C(=O)N(C)C(=O)[C@@H]12)S(=O)(=O)c1ccc(C(F)(F)F)cc1 | 52.1 | . | /
COc1ccc2c3c(n(C)c2c1)[C@@H](CO)N(C(=O)C1CC1)CC31CCN(C(=O)CN(C)C)CC1 | 23 | . | .
COC(=O)C1=C(C)N(Cc2cccc(C(F)(F)F)c2)C(=NCc2ccc(OC)cc2)NC1c1ccccc1C(F)(F)F (centres undefined) | . | 15.5 | .
COc1ccc(NC(=O)N[C@H]2CC[C@@H](CCNS(=O)(=O)c3cccc(Cl)c3)O[C@@H]2CO)cc1 | . | . | .
CN1C(=O)c2cc(NC(=O)c3ccc(F)c(F)c3)ccc2OC[C@H]2O[C@H](CC(=O)N3CCOCC3)CC[C@H]21 | . | . | .
C[C@H]1CCCCO[C@H](CN(C)C(=O)Nc2ccc(C(F)(F)F)cc2)[C@@H](C)CN([C@@H](C)CO)C(=O)c2cc(NS(=O)(=O)c3ccc(Cl)cc3)ccc2O1 | . | . | .
O=c1[nH]c2cc(Cl)c(Cl)cc2o1 | . | / | .
COc1cc(NC(=O)COC(=O)CO/N=C(\C)c2ccc3c(c2)OCO3)cc(OC)c1OC | . | . | 180
COc1cccc(S(=O)(=O)N2C[C@@H](O)COC[C@@H]3O[C@H](CC(=O)N4CCCCC4)CC[C@H]32)c1 | . | . | .
COCCn1c(SCC(=O)Nc2ccc3c(c2)OCCO3)nnc1C(C)C | 22 | . | .
OCc1ccc(-c2nn(Cc3ccccc3)c3ccccc23)o1 | . | . | 117.2
COc1ccc(S(=O)(=O)N[C@@H]2C=C[C@H](CC(=O)N3CCN(c4ccccc4)CC3)O[C@H]2CO)cc1 | / | . | .
CCNC(=O)[C@H]1[C@H](CO)[C@H]2Cn3c(ccc(-c4cccnc4)c3=O)[C@H]2N1Cc1ccc2c(c1)OCO2 | . | . | .
COCC(=O)Nc1ccc2c(c1)C(=O)N(C)[C@@H]1CC[C@H](CC(=O)NCc3ccccc3)O[C@@H]1CO2 | . | . | .
CCCN(CC(=O)Nc1ccccc1C)C(=O)C1CCN(S(=O)(=O)c2ccc(C)c(C)c2)CC1 | 27.0 | . | .
C[C@H](CO)N1C[C@H](C)[C@@H](CN(C)Cc2ccc(Cl)c(Cl)c2)OCCCC[C@H](C)Oc2ccc(NS(=O)(=O)c3ccc(Cl)cc3)cc2C1=O | . | . | /
SMILES | DENV2 CPE | SIRT5 inh | E-sel inducer
C[C@@H]1CN([C@@H](C)CO)C(=O)c2cc(-c3cccc(F)c3)cnc2O[C@@H]1CN(C)C | . | . | .
Cc1cccc(-c2ccc(C3[C@@H]4CN(Cc5cccc(F)c5)C[C@H]3N4)cc2)c1 (some centres undefined) | . | / | .
C[C@@H]1CN([C@H](C)CO)C(=O)c2cc(N(C)C)ccc2O[C@@H](C)CCCCO[C@@H]1CN(C)CC1CCCCC1 | . | . | .
C[C@H]1CN([C@@H](C)CO)S(=O)(=O)c2ccc(C3=CCCC3)cc2O[C@H]1CN(C)S(C)(=O)=O | / | / | .
C[C@H]1CN([C@@H](C)CO)C(=O)c2cccc(NC(=O)C3CC3)c2O[C@H]1CN(C)CC1CCCCC1 | . | . | .
C[C@H]1CN([C@@H](C)CO)C(=O)Cc2cc(NC(=O)Cn3cnnn3)ccc2O[C@H]1CN(C)CC1CCCCC1 | . | . | .
CCC(=O)N(C)C[C@@H]1Oc2cc(C#CCC3CCCC3)ccc2S(=O)(=O)N([C@@H](C)CO)C[C@@H]1C | . | . | .
C[C@@H]1CCCCO[C@@H](CN(C)Cc2ccccc2)[C@@H](C)CN([C@H](C)CO)C(=O)c2cc(NC(=O)Nc3cccc4ccccc34)ccc2O1 | 21! | . | .
COC(=O)c1cc(C(=O)OC)[nH]n1 | . | 16 | /
C[C@H](CO)N1C[C@H](C)[C@H](CN(C)C(=O)c2ccccn2)Oc2cc(C#CC3CC3)ccc2S1(=O)=O | . | . | .
C/C=C/c1ccc([C@@H]2[C@@H](CNC(C)=O)N(C(=O)Cc3cccnc3)[C@H]2CO)cc1 | . | / | .
COc1cccc(NC(=O)N[C@@H]2CC[C@@H](CC(=O)N3CCOCC3)O[C@@H]2CO)c1 | 64 | . | .
C[C@@H]1CCCCO[C@@H](CN(C)C(=O)Nc2ccc(F)cc2)[C@H](C)CN([C@@H](C)CO)C(=O)c2cc(NS(=O)(=O)c3cccs3)ccc2O1 | . | . | .
CCC(=O)N1CC[C@@H]2[C@H]1c1cc(C#Cc3cccc(OC)c3)ccc1N[C@@H]2CO | / | / | .
CC(C)NC(=O)N1[C@H](CN(C)C(=O)c2ccncc2)[C@@H](c2ccccc2)[C@@H]1CO | . | . | .
C[C@@H]1CN([C@@H](C)CO)C(=O)c2cc(C3=CCCCC3)cnc2O[C@@H]1CN(C)C(=O)Nc1ccccc1 | . | . | .
C[C@@H]1CN([C@@H](C)CO)C(=O)c2cc(NC(=O)Nc3ccccc3)ccc2O[C@@H](C)CCCCO[C@H]1CN(C)C(=O)CCC(F)(F)F | . | . | .
Cn1cnc(CCNC(=O)C[C@@H]2CC[C@@H]3[C@H](COC[C@H](O)CN3C(=O)C3CCCC3)O2)c1 | . | 24 | .
CCOC(=O)[C@]12CCC=C1N(Cc1cccc3ccccc13)C(=O)[C@H](CC(=O)NCc1cccc3ccccc13)C2 | . | . | /
CCOc1ccccc1C1C(C(=O)Nc2ccccc2OC)=C(C)Nc2nc(CCCO)nn21 (centres undefined) | 57.3 | . | .
Cc1ccccc1OCC(O)Cn1c(Br)nc2c1c(=O)[nH]c(=O)n2C (centres undefined) | . | . | .
O=C(Cc1ccccc1)N1CC2(C1)[C@H](c1ccccc1)[C@H](CO)N2C(=O)c1cccnc1 | . | . | .
C[C@@H]1CN([C@@H](C)CO)C(=O)c2cc(NC(=O)Nc3ccc(F)cc3)ccc2O[C@H]1CN(C)Cc1ccncc1 | . | . | .
COc1ccc(NC(=O)CN2CCc3ccccc3C2)cc1S(=O)(=O)N1CCOCC1 | 51.5 | / | /
O=C(c1cccc(F)c1)N1C[C@@H]2[C@H](c3ccccc31)[C@@H](CO)N2C(=O)C1CC1 | 55 | . | .
O=C(C[C@@H]1CC[C@@H]2[C@H](COC[C@H](O)CN2S(=O)(=O)c2cccc(Cl)c2)O1)N1CCCCC1 | . | / | .
